Measurements collected from several papers.
Protocols differ between the studies behind these lines.
TRPM8: Transient receptor potential cation channel subfamily M member 8 (TRPM8, Homo sapiens, UniProt Q7Z2W7)
AKR1B1: Aldo-keto reductase family 1 member B1 (AKR1B1, Homo sapiens, UniProt P15121)
SLC6A6: Sodium- and chloride-dependent taurine transporter (SLC6A6, Homo sapiens, UniProt P31641)
LATS2: Serine/threonine-protein kinase LATS2 (LATS2, Homo sapiens, UniProt Q9NRM7)

CCCCC1OC(=O)c2ccccc21 (stereo not drawn)  Kd (Vimentin (VIM, Homo sapiens, UniProt P08670); binding; SPR): 3.42 µM
CCCCCCCP(=O)(C(C)C)C(C)C  EC50 (TRPM8; calcium signal; agonist): 4.73 µM
CCCCCCCCCP(=O)(C(C)C)C(C)C  EC50 (TRPM8; ion current; agonist; patch clamp): 24.8 µM
CCNC(=O)C1CC(C)CCC1C(C)C (stereo not drawn)  EC50 (TRPM8; calcium signal; agonist): 8.36 µM
CCOc1cccc(C2CC(=O)Nc3c2c(C)nn3-c2ccc3nncn3n2)c1 (stereo not drawn)  Kd (DNA damage-binding protein 1 (DDB1, Homo sapiens, UniProt Q16531); binding; SPR): 10 µM
COc1cc(/C=N/NC(=S)NN=Cc2sccc2C)ccc1Oc1ccnc2cc(Cl)ccc12  IC50 (AKR1B1; enzyme activity; inhibitor; absorbance): 15.9 µM
N=C(N)NCC(=O)O  Kd (SLC6A6; binding; MST): 35.8 µM
O=C1NC(c2cccc([N+](=O)[O-])c2)=CCN1c1ccccc1O  EC50 (TRPM8; ion current; agonist; patch clamp): 0.412 µM
COc1cc(/C=N/NC(=S)N/N=C/c2ccc(Br)s2)ccc1Oc1ccnc2cc(Cl)ccc12  IC50 (AKR1B1; enzyme activity; inhibitor; absorbance): 17.7 µM
Cc1cc(-c2ccnc3[nH]cc(F)c23)cc(F)c1[C@@]1(O)[C@H](C)CN(C2CCS(=O)(=O)CC2)C[C@@H]1C  Kd (LATS2; binding; TR-FRET): 0.0017 µM
CCCCCCCCCCCCCCCC(=O)O  Kd (Platelet glycoprotein 4 (CD36, Homo sapiens, UniProt P16671); binding; SPR): 247 µM
CNC(=O)c1ccccc1Nc1nc(Nc2ccc(N3CCNCC3)cc2)ncc1Cl  IC50 (LATS2; target engagement in cells; BRET): 0.211 µM
CCCCC(=O)Nc1ccc(-c2ccc3ncn(CCC)c(=O)c3c2)cn1  Kd (Phosphatidylinositol 5-phosphate 4-kinase type-2 gamma (PIP4K2C, Homo sapiens, UniProt Q8TBX8); binding; competition with immobilised ligand): 0.00655 µM
Cc1cc(-c2ccnc3[nH]cc(F)c23)cc(F)c1[C@@]1(O)[C@H](C)CN(C(=O)CN)C[C@@H]1C  Kd (LATS2; binding; TR-FRET): 0.00049 µM
COc1cc(/C=N/NC(=S)N/N=C\c2ccc(CCl)cc2)ccc1Oc1ccnc2cc(Cl)ccc12  IC50 (AKR1B1; enzyme activity; inhibitor; absorbance): 20.4 µM
Cc1cc(-c2ccnc3[nH]cc(F)c23)cc(F)c1[C@@]1(O)[C@H](C)CN(C2COC2)C[C@@H]1C  IC50 (LATS2; enzyme activity; inhibitor; radiometric): 0.009 µM
NCCCC(=O)O  Kd (SLC6A6; binding; MST): 26 µM
COc1cc(/C=N/NC(=S)NN=Cc2ccc([N+](=O)[O-])o2)ccc1Oc1ccnc2cc(Cl)ccc12  Ki (AKR1B1; enzyme activity; inhibitor): 4.65 µM
